Values joined by “and” are separate entries in the source; they are usually repeats but may differ in a detail not shown here. Identical values can stand only once.
Assays:
Fibroblast = assay: Multiplex assay against human fibroblast; assay type: toxicity, cell-based
How it was run: (§1)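 Values for tubulin, mitochondrial-mass and membrane-permeability phenotypes are per cents of cells with healthy nuclei. These cells were identified by CellPathfinder machine-learning gating of live cells that had been stained at seeding with Hoechst33342, BioTracker Green Microtubule Cytoskeleton Dye, MitoTracker Red and Annexin V Alexa Fluor 680 and imaged on a CQ1 microscope at 37°C and 5% CO2 after compound addition. The gating first set Hoechst high-intensity objects apart from normal cells, then split normal cells into healthy, pyknosed or fragmented nuclei, and pyknosed cells into mitotic or apoptotic.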

U2OS = assay: Multiplex assay against U2OS; assay type: toxicity, cell-based; conditions: human; how it was run: as §1
[1] = 12 h, 1 µM, compound concentration 1 uM
[2] = 12 h, 10 µM, compound concentration 10 uM
[3] = 24 h, 1 µM, compound concentration 1 uM
[4] = 24 h, 10 µM, compound concentration 10 uM
[5] = 48 h, 1 µM, compound concentration 1 uM
[6] = 48 h, 10 µM, compound concentration 10 uM

CN1CCN(c2ccc(Nc3c4ccccc4nc4ccccc34)cc2)CC1.Cl.Cl.O
Population Apoptotic (%) (Fibroblast; [1]): 47% and 44% | Population Fragmented Nuclei (%) (Fibroblast; [1]): 15% and 28% | Population Healthy Nuclei (%) (Fibroblast; [1]): 69% and 56% | Population Hoechst High Intensity Objects (%) (Fibroblast; [1]): 1% | Population Membrane Permeable-Phenotype (%) (Fibroblast; [1]): 0% and 5% | Population Mitochondria Different-Phenotype (%) (Fibroblast; [1]): 3% and 5% | Population Mitotic Cells (%) (Fibroblast; [1]): 52% and 56% | Population Normal (%) (Fibroblast; [1]): 98% | Population Pyknosed Nuclei (%) (Fibroblast; [1]): 14% and 15% | Population Tubulin-Different-Phenotype (%) (Fibroblast; [1]): 23% and 34% | Total Cell Count (Fibroblast; [1]): 135 and 160 | Population Apoptotic (%) (Fibroblast; [2]): 91% and 66% | Population Fragmented Nuclei (%) (Fibroblast; [2]): 42% and 65% | Population Healthy Nuclei (%) (Fibroblast; [2]): 49% and 29% | Population Hoechst High Intensity Objects (%) (Fibroblast; [2]): 8% and 16% | Population Membrane Permeable-Phenotype (%) (Fibroblast; [2]): 0% and 4% | Population Normal (%) (Fibroblast; [2]): 91% and 83% | Population Pyknosed Nuclei (%) (Fibroblast; [2]): 8% and 4% | Population Tubulin-Different-Phenotype (%) (Fibroblast; [2]): 90% and 79% | Total Cell Count (Fibroblast; [2]): 158 and 177 | Population Apoptotic (%) (Fibroblast; [3]): 70% and 60% | Population Fragmented Nuclei (%) (Fibroblast; [3]): 21% and 29% | Population Healthy Nuclei (%) (Fibroblast; [3]): 65% and 57% | Population Hoechst High Intensity Objects (%) (Fibroblast; [3]): 0% | Population Membrane Permeable-Phenotype (%) (Fibroblast; [3]): 0% and 3% | Population Mitochondria Different-Phenotype (%) (Fibroblast; [3]): 2% and 7% | Population Mitotic Cells (%) (Fibroblast; [3]): 29% and 40% | Population Normal (%) (Fibroblast; [3]): 99% and 100% | Population Pyknosed Nuclei (%) (Fibroblast; [3]): 12% | Total Cell Count (Fibroblast; [3]): 139 and 155 | Population Apoptotic (%) (Fibroblast; [4]): 77% and 60% | Population Fragmented Nuclei (%) (Fibroblast; [4]): 47% and 69% | Population Healthy Nuclei (%) (Fibroblast; [4]): 39% and 27% | Population Hoechst High Intensity Objects (%) (Fibroblast; [4]): 16% and 21% | Population Membrane Permeable-Phenotype (%) (Fibroblast; [4]): 1% and 6% | Population Mitochondria Different-Phenotype (%) (Fibroblast; [4]): 66% and 34% | Population Mitotic Cells (%) (Fibroblast; [4]): 22% and 40% | Population Normal (%) (Fibroblast; [4]): 83% and 78% | Population Pyknosed Nuclei (%) (Fibroblast; [4]): 12% and 3% | Population Tubulin-Different-Phenotype (%) (Fibroblast; [4]): 94% and 84% | Total Cell Count (Fibroblast; [4]): 206 and 205 | Population Apoptotic (%) (Fibroblast; [5]): 66% and 55% | Population Fragmented Nuclei (%) (Fibroblast; [5]): 23% and 25% | Population Healthy Nuclei (%) (Fibroblast; [5]): 70% and 68% | Population Hoechst High Intensity Objects (%) (Fibroblast; [5]): 1% | Population Membrane Permeable-Phenotype (%) (Fibroblast; [5]): 0% and 1% | Population Mitochondria Different-Phenotype (%) (Fibroblast; [5]): 4% | Population Mitotic Cells (%) (Fibroblast; [5]): 33% and 44% | Population Normal (%) (Fibroblast; [5]): 98% | Population Pyknosed Nuclei (%) (Fibroblast; [5]): 6% and 5% | Population Tubulin-Different-Phenotype (%) (Fibroblast; [5]): 26% | Total Cell Count (Fibroblast; [5]): 144 and 157 | Population Fragmented Nuclei (%) (Fibroblast; [6]): 71% and 88% | Population Healthy Nuclei (%) (Fibroblast; [6]): 15% and 11% | Population Hoechst High Intensity Objects (%) (Fibroblast; [6]): 45% and 38% | Population Membrane Permeable-Phenotype (%) (Fibroblast; [6]): 15% and 25% | Population Mitochondria Different-Phenotype (%) (Fibroblast; [6]): 30% and 12% | Population Normal (%) (Fibroblast; [6]): 54% and 61% | Population Pyknosed Nuclei (%) (Fibroblast; [6]): 12% and 0% | Population Tubulin-Different-Phenotype (%) (Fibroblast; [6]): 25% and 56% | Total Cell Count (Fibroblast; [6]): 235 and 236 | Population Apoptotic (%) (U2OS; [1]): 100% and 87% | Population Fragmented Nuclei (%) (U2OS; [1]): 25% and 23% | Population Healthy Nuclei (%) (U2OS; [1]): 65% and 69% | Population Hoechst High Intensity Objects (%) (U2OS; [1]): 0% | Population Membrane Permeable-Phenotype (%) (U2OS; [1]): 19% and 14% | Population Mitochondria Different-Phenotype (%) (U2OS; [1]): 7% and 13% | Population Mitotic Cells (%) (U2OS; [1]): 0% and 12% | Population Normal (%) (U2OS; [1]): 99% and 100% | Population Pyknosed Nuclei (%) (U2OS; [1]): 8% and 7% | Population Tubulin-Different-Phenotype (%) (U2OS; [1]): 17% and 13% | Total Cell Count (U2OS; [1]): 193 and 107 | Population Apoptotic (%) (U2OS; [2]): 93% and 100% | Population Fragmented Nuclei (%) (U2OS; [2]): 54% and 62% | Population Healthy Nuclei (%) (U2OS; [2]): 38% and 31% | Population Hoechst High Intensity Objects (%) (U2OS; [2]): 0% and 2% | Population Membrane Permeable-Phenotype (%) (U2OS; [2]): 65% and 70% | Population Mitochondria Different-Phenotype (%) (U2OS; [2]): 95% and 100% | Population Mitotic Cells (%) (U2OS; [2]): 6% and 0% | Population Normal (%) (U2OS; [2]): 99% and 97% | Population Pyknosed Nuclei (%) (U2OS; [2]): 7% and 6% | Population Tubulin-Different-Phenotype (%) (U2OS; [2]): 82% and 85% | Total Cell Count (U2OS; [2]): 213 and 132 | Population Apoptotic (%) (U2OS; [3]): 92% and 100% | Population Fragmented Nuclei (%) (U2OS; [3]): 28% and 29% | Population Healthy Nuclei (%) (U2OS; [3]): 64% and 60% | Population Hoechst High Intensity Objects (%) (U2OS; [3]): 1% and 4% | Population Membrane Permeable-Phenotype (%) (U2OS; [3]): 10% and 5% | Population Mitochondria Different-Phenotype (%) (U2OS; [3]): 6% and 12% | Population Mitotic Cells (%) (U2OS; [3]): 7% and 0% | Population Normal (%) (U2OS; [3]): 98% and 95% | Population Pyknosed Nuclei (%) (U2OS; [3]): 6% and 10% | Population Tubulin-Different-Phenotype (%) (U2OS; [3]): 7% and 6% | Total Cell Count (U2OS; [3]): 200 and 124 | Population Apoptotic (%) (U2OS; [4]): 100% and 90%
